# Laboratory results taken from ChEMBL document CHEMBL4765302, “Design, synthesis and biological evaluation of novel histone deacetylase1/2 (HDAC1/2) and cyclin-dependent Kinase2 (CDK2) dual inhibitors against malignant cancer” (Eur J Med Chem, 2020).
# Active and inactive are the calls of the source. The rule behind the calls is not given here.
# How the values were obtained:
# NCI-H460 [1] = test: Antiproliferative activity against human H460 cells assessed as reduction in cell growth at 2 uM incubated for 72 hrs by CCK-8 assay relative to control; type: functional
# A-375 [2] = test: Antiproliferative activity against human A-375 cells assessed as reduction in cell growth incubated for 72 hrs by CCK-8 assay; type: functional, cell-based; conditions: A-375, 72 h
# Method in brief: (§1)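 IC50 by CCK-8 assay across five solid-tumour lines (HCT116, HepG2, H460, HeLa, A375). Run only for compounds chosen after the single-concentration screen, with CS055 and roscovitine as references.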
# HCT-116 [3] = test: Antiproliferative activity against human HCT-116 cells assessed as reduction in cell growth incubated for 72 hrs by CCK-8 assay; type: functional, cell-based; conditions: HCT-116, 72 h; method in brief: as §1
# Histone deacetylase 1 = Histone deacetylase 1 (Homo sapiens, UniProt Q13547); test: Inhibition of recombinant human HDAC1 using SIRT1 as substrate incubated for 10 mins followed by substrate addition and measured after 30 mins by fluorescence based assay
# Sequence of Histone deacetylase 1 (Q13547 whole entry): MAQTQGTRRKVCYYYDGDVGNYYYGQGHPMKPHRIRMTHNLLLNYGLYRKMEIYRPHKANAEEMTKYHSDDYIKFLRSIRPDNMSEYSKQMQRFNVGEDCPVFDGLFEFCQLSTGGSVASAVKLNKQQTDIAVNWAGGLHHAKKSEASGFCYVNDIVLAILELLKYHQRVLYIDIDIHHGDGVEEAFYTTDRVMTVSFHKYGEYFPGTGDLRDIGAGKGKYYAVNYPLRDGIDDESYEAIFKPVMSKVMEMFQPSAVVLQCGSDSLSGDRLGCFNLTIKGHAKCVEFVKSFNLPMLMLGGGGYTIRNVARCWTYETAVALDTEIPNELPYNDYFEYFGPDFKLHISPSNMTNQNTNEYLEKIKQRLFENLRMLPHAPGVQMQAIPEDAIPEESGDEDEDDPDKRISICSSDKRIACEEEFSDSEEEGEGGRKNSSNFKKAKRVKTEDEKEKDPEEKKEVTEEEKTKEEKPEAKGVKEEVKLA
# Method in brief: (§2)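 IC50 values reported as means of at least two separate determinations, expressed as mean ±SD.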
# Histone deacetylase 2 [4] = biological target: T1, Histone deacetylase 2 (Homo sapiens, UniProt Q92769); test: Inhibition of recombinant human HDAC2 using FLUOR-DE-LYS-Green as substrate incubated for 10 mins followed by substrate addition and measured after 30 mins by fluorescence based assay; method in brief: as §2
# T1 sequence (Q92769 whole entry): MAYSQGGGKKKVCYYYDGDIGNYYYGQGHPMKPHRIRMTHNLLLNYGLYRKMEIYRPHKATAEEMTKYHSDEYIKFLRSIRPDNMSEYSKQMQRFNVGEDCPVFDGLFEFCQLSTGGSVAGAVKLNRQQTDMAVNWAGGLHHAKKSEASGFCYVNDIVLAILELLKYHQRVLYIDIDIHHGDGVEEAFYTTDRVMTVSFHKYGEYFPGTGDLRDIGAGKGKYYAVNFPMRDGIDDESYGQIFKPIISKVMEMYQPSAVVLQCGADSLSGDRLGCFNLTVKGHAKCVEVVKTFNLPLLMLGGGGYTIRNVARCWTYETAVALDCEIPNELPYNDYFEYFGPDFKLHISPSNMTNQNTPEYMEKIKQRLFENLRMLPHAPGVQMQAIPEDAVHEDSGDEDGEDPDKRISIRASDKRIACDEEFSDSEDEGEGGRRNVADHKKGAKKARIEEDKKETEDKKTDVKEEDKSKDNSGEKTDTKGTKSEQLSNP
# Histone deacetylase 2 [5] = biological target: T1, Histone deacetylase 2; test: Potency index, ratio of IC50 of CS055 to IC50 of compound for inhibition of recombinant human HDAC2 using FLUOR-DE-LYS-Green as substrate incubated for 10 mins followed by substrate addition and measured after 30 mins by fluorescence based assay
# A-375 [6] = test: Induction of cell cycle arrest in human A-375 cells assessed as reduction in G0/G1 phase at 0.5 to 2 uM incubated for 24 hrs by PI staining based flow cytometry; type: functional; conditions: dose 0.5-2 µM
# Method in brief: (§3)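 Treatment at 2, 1 and 0.5 μM for 24 h, alongside CS055 and roscovitine, against a DMSO (0.1 %) blank. Cells then stained with propidium iodide and analyzed by flow cytometry.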
# NCI-H460 [7] = test: Induction of cell cycle arrest in human NCI-H460 cells assessed as reduction in G0/G1 phase at 0.5 to 2 uM incubated for 24 hrs by PI staining based flow cytometry; type: functional; conditions: dose 0.5-2 µM; method in brief: as §3
# HeLa [8] = test: Induction of cell cycle arrest in human HeLa cells assessed as reduction in G0/G1 phase at 0.5 to 2 uM incubated for 24 hrs by PI staining based flow cytometry; type: functional; conditions: dose 0.5-2 µM; method in brief: as §3
# A-375 [9] = test: Induction of apoptosis in human A-375 cells assessed as early apoptotic cells at 0.5 uM incubated for 48 hrs by annexin V-FITC and PI staining based flow cytometry (reference value: 1.34 %); type: functional
# HCT-116 [10] = test: Induction of apoptosis in human HCT-116 cells assessed as early apoptotic cells at 2 uM incubated for 48 hrs by annexin V-FITC and PI staining based flow cytometry (reference value: 4.14 %); type: functional
# HCT-116 [11] = test: Induction of apoptosis in human HCT-116 cells assessed as viable cells at 1 uM incubated for 48 hrs by annexin V-FITC and PI staining based flow cytometry (reference value: 93.9 %); type: functional; conditions: read-out: Activity
# NCI-H460 [12] = test: Induction of apoptosis in human NCI-H460 cells assessed as early apoptotic cells at 2 uM incubated for 48 hrs by annexin V-FITC and PI staining based flow cytometry (reference value: 2.88 %); type: functional
# NCI-H460 [13] = test: Induction of apoptosis in human NCI-H460 cells assessed as late apoptotic cells at 2 uM incubated for 48 hrs by annexin V-FITC and PI staining based flow cytometry (reference value: 6.11 %); type: functional
# NCI-H460 [14] = test: Induction of apoptosis in human NCI-H460 cells assessed as necrotic cells at 2 uM incubated for 48 hrs by annexin V-FITC and PI staining based flow cytometry (reference value: 0.632 %); type: functional
# NCI-H460 [15] = test: Induction of apoptosis in human NCI-H460 cells assessed as viable cells at 1 uM incubated for 48 hrs by annexin V-FITC and PI staining based flow cytometry (reference value: 90.4 %); type: functional; conditions: read-out: Activity
# NCI-H460 [16] = test: Induction of apoptosis in human NCI-H460 cells assessed as necrotic cells at 1 uM incubated for 48 hrs by annexin V-FITC and PI staining based flow cytometry (reference value: 0.632 %); type: functional
# NCI-H460 [17] = test: Induction of apoptosis in human NCI-H460 cells assessed as late apoptotic cells at 0.5 uM incubated for 48 hrs by annexin V-FITC and PI staining based flow cytometry (reference value: 6.11 %); type: functional
# HeLa [18] = test: Induction of apoptosis in human HeLa cells assessed as late apoptotic cells at 2 uM incubated for 48 hrs by annexin V-FITC and PI staining based flow cytometry (reference value: 0.870 %); type: functional
# HeLa [19] = test: Induction of apoptosis in human HeLa cells assessed as necrotic cells at 2 uM incubated for 48 hrs by annexin V-FITC and PI staining based flow cytometry (reference value: 0.124 %); type: functional
# HeLa [20] = test: Induction of apoptosis in human HeLa cells assessed as early apoptotic cells at 0.5 uM incubated for 48 hrs by annexin V-FITC and PI staining based flow cytometry (reference value: 0.528 %); type: functional
# A-375 [21] = test: Inhibition of HDAC in human A-375 cells assessed as increase the acetylation of histone H3 at 1 uM incubated for 12 hrs by DAPI and immunofluorescence staining based confocal microscopic analysis; type: cell-based
# [22] = Half life in ICR mouse at 4 mg/kg, iv measured upto 24 hrs by LC-MS/MS analysis; type: ADME, organism-based; conditions: in vivo
# Method in brief: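 Male ICR mice (N=9). Single dose, either 4 mg/kg intravenous or 20 mg/kg intraperitoneal. Parameters derived: T1/2, Tmax, Cmax, AUC0-t, MRT0-t and CL, with F for the intraperitoneal arm.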
# [23] = Toxicity in Balb/c mouse xenografted with human HCT-116 cells assessed as reduction in body weight at 25 to 100 mg/kg, ip administered for 21 days and measured on day 21; type: organism-based; conditions: in vivo, 504 h, dose 25-100 mg/kg, time 21 day
# Method in brief: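 BALB/c nude mice bearing HCT116 xenografts were dosed once daily by intraperitoneal injection at 25, 50 or 100 mg/kg for 21 days, starting when tumours reached 100-300 mm³. Body weight was tracked over the dosing period and compared with the blank group.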
# A-375 [24] = test: Induction of apoptosis in human A375 cells assessed as apoptosis rate at 2 uM incubated for 48 hrs by annexin V-FITC and PI staining based flow cytometry relative to control; type: functional
# HCT-116 [25] = test: Induction of apoptosis in human HCT-116 cells assessed as apoptosis rate at 2 uM incubated for 48 hrs by annexin V-FITC and PI staining based flow cytometry relative to control; type: functional
# HeLa [26] = test: Induction of apoptosis in human HeLa cells assessed as apoptosis rate at 2 uM incubated for 48 hrs by annexin V-FITC and PI staining based flow cytometry relative to control; type: functional
# [27] = Tmax in ICR mouse at 20 mg/kg, ip measured upto 24 hrs by LC-MS/MS analysis; conditions: in vivo
# [28] = Half life in ICR mouse at 20 mg/kg, ip measured upto 24 hrs by LC-MS/MS analysis; conditions: in vivo
structure (smiles),measurement,setting,value
Cc1ccc(Nc2nc(Cl)nc3c2ncn3Cc2ccc(C(=O)Nc3ccccc3N)cc2)cc1,inhibition at 2 µM,NCI-H460 [1],67.3%
same,IC50,A-375 [2],470 nM
same,IC50,HCT-116 [3],580 nM
same,IC50,Histone deacetylase 1,70.7 nM
same,IC50,Histone deacetylase 2 [4],23.1 nM
same,Ratio IC50,Histone deacetylase 2 [5],2
same,Activity,A-375 [6],Active
same,Activity,NCI-H460 [7],Active
same,Activity,HeLa [8],Active
same,Activity,A-375 [9],10.6%
same,Activity,HCT-116 [10],76.2%
same,viability at 1 µM,HCT-116 [11],13.3%
same,Activity,NCI-H460 [12],12%
same,Activity,NCI-H460 [13],47.1%
same,Activity,NCI-H460 [14],9.03%
same,viability at 1 µM,NCI-H460 [15],63.1%
same,Activity,NCI-H460 [16],0.871%
same,Activity,NCI-H460 [17],4.31%
same,Activity,HeLa [18],14.1%
same,Activity,HeLa [19],0.243%
same,Activity,HeLa [20],4.36%
same,inhibition,A-375 [21],Active
same,half-life,[22],1.48 h
same,Activity,[23],Non-Toxic
same,Activity,A-375 [24],91.99%
same,Activity,HCT-116 [25],89.6%
same,Activity,HeLa [26],22.36%
same,Tmax,[27],2 h
same,half-life,[28],2.84 h
